PubChem BioAssay
Activity calls are given as the source filed them.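 How the source made its calls, unless noted: active means viability at or below 30% in both replicate assays; inconclusive means viability at or below 30% in just one of the two assays; inactive means the rest.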

Experiments:
[1] = Her2 expression decrease, cell viability multiplex – SKBR3 breast tumor cells, AlphaScreen, ATP viability, primary screen (AID 461;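 active means Her2 level under about 52% in both replicate screens, with viability over 70% of control, limit read from the data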;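 on Her2 level: lower value means less Her2 protein in the cells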;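 on viability: percent of carrier control wells set as 100% viability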); settings: SKBR3 Her2 protein level, 18-24 h, measured here: SKBR3 viability, ATP luminescence, at 10 µM
[2] = target: Receptor tyrosine-protein kinase erbB-2 (Homo sapiens) (UniProt P04626); test: as above; settings: 18-24 h, at 10 µM, stronger effect = lower value
Sequence of Receptor tyrosine-protein kinase erbB-2 (Homo sapiens) (P04626 whole entry, looked up): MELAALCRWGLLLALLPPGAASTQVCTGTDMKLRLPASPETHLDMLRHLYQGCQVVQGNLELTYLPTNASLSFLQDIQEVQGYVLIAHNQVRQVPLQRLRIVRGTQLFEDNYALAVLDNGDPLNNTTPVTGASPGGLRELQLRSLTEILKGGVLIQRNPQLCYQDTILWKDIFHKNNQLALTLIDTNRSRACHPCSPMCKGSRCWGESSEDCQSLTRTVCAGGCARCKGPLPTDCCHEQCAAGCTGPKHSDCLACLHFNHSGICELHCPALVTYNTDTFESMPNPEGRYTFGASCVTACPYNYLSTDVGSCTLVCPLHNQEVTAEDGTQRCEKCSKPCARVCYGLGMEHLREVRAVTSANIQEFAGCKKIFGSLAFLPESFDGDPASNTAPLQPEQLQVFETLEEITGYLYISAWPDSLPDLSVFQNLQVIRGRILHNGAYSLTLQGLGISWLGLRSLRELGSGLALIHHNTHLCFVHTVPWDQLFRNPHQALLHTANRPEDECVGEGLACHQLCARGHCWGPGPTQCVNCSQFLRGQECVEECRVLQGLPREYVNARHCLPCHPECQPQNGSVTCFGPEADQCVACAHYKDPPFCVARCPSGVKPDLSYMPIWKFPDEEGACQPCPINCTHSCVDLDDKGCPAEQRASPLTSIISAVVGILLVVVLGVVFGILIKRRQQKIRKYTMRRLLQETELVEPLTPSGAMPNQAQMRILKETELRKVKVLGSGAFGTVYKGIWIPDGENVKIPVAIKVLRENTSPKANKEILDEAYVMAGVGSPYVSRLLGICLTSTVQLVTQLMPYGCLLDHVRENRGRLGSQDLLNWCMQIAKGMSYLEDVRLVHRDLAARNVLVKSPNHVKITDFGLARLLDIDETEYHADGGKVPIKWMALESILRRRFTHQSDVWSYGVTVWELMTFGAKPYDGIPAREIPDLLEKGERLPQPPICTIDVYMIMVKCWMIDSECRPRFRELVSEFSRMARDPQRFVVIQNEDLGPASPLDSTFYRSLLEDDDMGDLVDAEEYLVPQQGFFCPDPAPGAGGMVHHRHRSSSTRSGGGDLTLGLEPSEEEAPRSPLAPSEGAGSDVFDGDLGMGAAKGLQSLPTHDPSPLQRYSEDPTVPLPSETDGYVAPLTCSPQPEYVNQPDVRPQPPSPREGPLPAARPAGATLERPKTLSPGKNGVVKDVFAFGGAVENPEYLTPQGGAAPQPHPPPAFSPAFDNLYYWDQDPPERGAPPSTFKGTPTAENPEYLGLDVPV

[3] = reduced viability of SK-BR-3 breast cancer cells – cell-based, 24 h, human, pilot screen (AID 572;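 active means viability at or below 10% of carrier control in both of two separate runs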;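 further: compound exposure lasted between 18 and 24 h rather than exactly 24 h; 100% = carrier-treated control wells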); settings: SK-BR-3 viability, CellTiter-Glo luminescence, at 10 µM, stronger effect = lower value
[4] = HUVEC growth inhibition – cell-based, human, primary screen (AID 575); settings: HUVEC proliferation, CellTiter-Glo luminescence, 72 h; at 10 µM; stronger effect = lower value;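 further: 100% = median of untreated cell wells with 0.1% DMSO on each plate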
Outline: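 Test system: primary human umbilical vein endothelial cells. Quantity: 1250 cells/well. Compound: single 10 µM dose, 0.1% DMSO, from 5x medium stock. Timing: 72 h treatment at 37 °C. Detection: ATP-based CellTiter-Glo luminescent read. Benchmarks: vehicle and MePR control wells. Format: 384-well plates coated with collagen.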

[5] = H69AR cell proliferation blockers – human, duplicate replicates, primary screen (AID 580;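 active means viability at or under a set limit in both replicates, limit being median viability minus 3 SD, cut at about 48% in these data, passing the limit was not always enough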;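 further: 100% = mean luminescence of untreated wells and 0% = no signal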); settings: H69AR lung tumor cells viability, ATP luminescence, 72 h; at 10 µM; stronger effect = lower value
[6] = MRP1 drug-resistance reversers in H69AR cells – cell-based, doxorubicin co-treatment, pilot screen (AID 601;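 active means viability loss from added drug above about 55%, and viability with drug at most 40%, in both replicates, limit read from the data, passing the limit was not always enough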); settings: CellTiter-Glo, 72 h, at 10 µM; for differential viability (reversal): stronger effect = higher value
[7] = yeast transport mutant growth inhibition pilot in 384-well plates, post-Golgi transport modulator project (AID 636; in the data active means inhibition above about 31%); settings: absorbance 615 nm, about 18 h, stronger effect = higher value
[8] = growth suppression of yeast trafficking mutant, preliminary HTS, modulators of trafficking downstream of Golgi apparatus project, 1536-format plate, OD 615 nm (AID 637; in the data active means inhibition above about 30%); settings: yeast transport mutant growth, absorbance 615 nm, 18 h; stronger effect = higher value
[9] = H69AR cells + 2 uM doxorubicin, measured here: viability with 2 uM doxorubicin, stronger effect = lower value
[10] = H69AR cells, compound alone cytotoxicity

Row | Structure (SMILES) | viability [1] | Her2 level [2] | viability [3] | viability [4] | viability [5] | differential viability (reversal) ([6]; H69AR cells + 2 uM doxorubicin) | viability [6, 9] | viability [6, 10] | inhibition [7] | inhibition [8]
1 | O=C(Nn1cnnc1)c1cc2c(s1)CCCC2 | 100% | 95.5% (inactive) | 100% (inactive) | 80% (inactive) | 102% (inactive) | -2.61% (inactive) | 104% | 102% | -3.42% (inactive) | -4% (inactive)
2 | Cc1ccc2c(c1C)NC(C)CC2C (stereo not given) | 100% | 82% (inactive) | 100% (inactive) | 103% (inactive) | 97.2% (inactive) | 8.96% (inactive) | 88.2% | 97.2% | -0.39% (inactive) | -0.73% (inactive)
3 | ON1C2CCCCC2N(O)C1c1c(F)c(F)c(F)c(F)c1F (stereo not given) | 89.5% | 79% (inactive) | 89.5% (inactive) | 85.9% (inactive) | 92.8% (inactive) | 10.3% (inactive) | 82.5% | 92.8% | -5.2% (inactive) | -0.97% (inactive)
4 | CCSc1nnc(NC(=O)CSc2ncccn2)s1 | 97.5% | 102% (inactive) | 97.5% (inactive) | 112% (inactive) | 107% (inactive) | 22.3% (inactive) | 84.5% | 107% | -5.07% (inactive) | -2.74% (inactive)
5 | Cc1noc(C)c1CSc1nc2cc(S(=O)(=O)N3CCOCC3)ccc2o1 | 98.5% | 93% (inactive) | 98.5% (inactive) | 96.7% (inactive) | 83.6% (inactive) | -0.29% (inactive) | 83.9% | 83.6% | -5.48% (inactive) | 5.56% (inactive)
6 | CCOc1cc(C(=O)Nc2ccon2)cc(OCC)c1OCC | 100% | 110% (inactive) | 100% (inactive) | 96.8% (inactive) | 99.4% (inactive) | 2.21% (inactive) | 97.2% | 99.4% | -3.03% (inactive) | -1.17% (inactive)
7 | O=C1C(C=NCCCn2ccnc2)=C(O)c2ccccc21 | 83% | 82.5% (inactive) | 83% (inactive) | 105% (inactive) | 99.2% (inactive) | 17.2% (inactive) | 82% | 99.2% | -5.14% (inactive) | -1.75% (inactive)
8 | COc1cccc2cc(C(=O)C3=C(O)C(=O)N(CCCN4CCOCC4)C3c3ccncc3)oc12 (stereo not given) | 98% | 142% (inactive) | 98% (inactive) | 110% (inactive) | 96.8% (inactive) | -2.74% (inactive) | 99.6% | 96.8% | -5.19% (inactive) | -5.5% (inactive)
9 | COc1ccc(C(=O)Nc2cccc(-c3nc4ncccc4o3)c2C)cc1OC | 99% | 122% (inactive) | 99% (inactive) | 81.8% (inactive) | 92.8% (inactive) | 1.52% (inactive) | 91.2% | 92.8% | 3.42% (inactive) | -3.97% (inactive)
10 | Cc1nc2c(C(=O)O)cnn2c(C)c1Cc1ccccc1F | 97.5% | 141% (inactive) | 97.5% (inactive) | 70.6% (inactive) | 87.4% (inactive) | 2.52% (inactive) | 84.8% | 87.4% | 1.84% (inactive) | -8.33% (inactive)
11 | CCOc1ccc(-c2nnc(N)s2)cc1 | 95% | 90.5% (inactive) | 95% (inactive) | 96.3% (inactive) | 118% (inactive) | 25.6% (inactive) | 92.3% | 118% | 0.67% (inactive) | -1.29% (inactive)
12 | O=C(NCCCn1ccnc1)c1csc2ccccc12 | 84.5% | 89.5% (inactive) | 84.5% (inactive) | 95.4% (inactive) | 97.5% (inactive) | 11.9% (inactive) | 85.6% | 97.5% | -3.03% (inactive) | 3.67% (inactive)
13 | Cc1cc(C)n(CCc2nc(-c3cccs3)cs2)n1 | 93% | 88% (inactive) | 93% (inactive) | 106% (inactive) | 104% (inactive) | 25.3% (inactive) | 79.2% | 104% | -2.6% (inactive) | -0.48% (inactive)
14 | O=C(NCc1cccs1)C1CC(=O)N(c2ccccc2)C1 (stereo not given) | 96.5% | 105% (inactive) | 96.5% (inactive) | 123% (inactive) | 111% (inactive) | 9.26% (inactive) | 101% | 111% | -0.13% (inactive) | -2.3% (inactive)
15 | O=C1CC(=O)N(Cc2cccs2)C(=O)N1 | 93.5% | 99% (inactive) | 93.5% (inactive) | 103% (inactive) | 101% (inactive) | 6.82% (inactive) | 94% | 101% | -2.76% (inactive) | -3.82% (inactive)
16 | CCC(=O)N1CCc2cc(OC)c(OC)cc2C1COc1ccc(C(=O)OC)cc1 (stereo not given) | 94.5% | 83% (inactive) | 94.5% (inactive) | 87.2% (inactive) | 91.5% (inactive) | -2.33% (inactive) | 93.9% | 91.5% | -5.33% (inactive) | 1.61% (inactive)
